Measured values as given in ChEMBL document CHEMBL4673287, “Synthesis and biological evaluation of novel antipsychotic trans-4-(2-(1,2,4,5-tetrahydro-3H-benzo[d]azepin-3-yl)ethyl)cyclohexan-1-amine derivatives targeting dopamine/serotonin receptor subtypes” (Bioorg Med Chem Lett, 2021).

Tests used:
[1] = molecular target: T1, 5-hydroxytryptamine receptor 1A (Homo sapiens, UniProt P08908); assay: Displacement of [3H]OH-DPAT from recombinant human 5-HT1A receptor expressed in human HEK293 cells; format: cell-based
T1 sequence (P08908 whole entry): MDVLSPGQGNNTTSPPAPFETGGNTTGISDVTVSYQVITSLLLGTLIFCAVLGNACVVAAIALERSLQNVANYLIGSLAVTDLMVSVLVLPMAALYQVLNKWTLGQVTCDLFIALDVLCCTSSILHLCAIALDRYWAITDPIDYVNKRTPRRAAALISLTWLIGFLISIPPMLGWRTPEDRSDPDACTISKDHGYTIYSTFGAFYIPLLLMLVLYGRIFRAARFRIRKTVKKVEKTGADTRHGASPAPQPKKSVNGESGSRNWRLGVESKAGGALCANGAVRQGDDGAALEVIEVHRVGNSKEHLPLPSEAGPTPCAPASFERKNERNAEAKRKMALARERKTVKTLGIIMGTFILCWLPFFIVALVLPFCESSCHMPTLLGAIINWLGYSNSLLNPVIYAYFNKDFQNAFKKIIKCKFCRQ
Procedure, shortened: (§1)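 Eight-concentration displacement curves, two independent experiments in duplicate, value is the mean Ki.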

[2] = molecular target: T2, 5-hydroxytryptamine receptor 2A (Homo sapiens, UniProt P28223); assay: Displacement of [3H]ketanserin from recombinant human 5-HT2A receptor expressed in human HEK293 cells at 10 uM relative to control; format: cell-based
[3] = molecular target: Adrenergic receptor alpha-1 (Rattus norvegicus) (UniProt P15823+P23944+P43140); assay: Displacement of [3H]-prazosin from adrenergic alpha1 in rat cerebral cortex at 10 uM relative to control; format: tissue-based
[4] = molecular target: Histamine H1 receptor (Homo sapiens) (UniProt P35367); assay: Displacement of [3H]-pyrilamine from human H1 histamine receptor expressed in human HEK293 cells at 10 uM relative to control; format: cell-based
D(3) dopamine receptor [5] = molecular target: T3, D(3) dopamine receptor (Homo sapiens, UniProt P35462); assay: Displacement of [3H]methyl-spiperone from recombinant human D3 receptor expressed in CHO cells; format: cell-based
D(2) dopamine receptor [6] = molecular target: T4, D(2) dopamine receptor (Homo sapiens, UniProt P14416); assay: Displacement of [3H]-spiperone from recombinant human D2L receptor expressed in CHO cells; format: cell-based; procedure, shortened: as §1
[7] = molecular target: T5, 5-hydroxytryptamine receptor 1A (Homo sapiens) (UniProt P08908); assay: Displacement of [3H]OH-DPAT from recombinant human 5-HT1A receptor expressed in human HEK293 cells at 10 uM relative to control; format: cell-based
T5 sequence (whole entry): T1 sequence (P08908 whole entry)

[8] = molecular target: T2, 5-hydroxytryptamine receptor 2A; assay: Displacement of [3H]ketanserin from recombinant human 5-HT2A receptor expressed in human HEK293 cells; format: cell-based; procedure, shortened: as §1
[9] = Metabolic stability in rat liver microsomes assessed as half life; format: ADME, Microsome
[10] = Metabolic stability in rat liver microsomes assessed as intrinsic clearance; format: ADME, Microsome; conditions: read-out: CLH
D(3) dopamine receptor [11] = molecular target: T3, D(3) dopamine receptor; assay: Displacement of [3H]methyl-spiperone from recombinant human D3 receptor expressed in CHO cells at 10 uM relative to control; format: cell-based
[12] = Metabolic stability in human liver microsomes assessed as intrinsic clearance; format: ADME, Microsome; conditions: read-out: CLH
[13] = Metabolic stability in human liver microsomes assessed as half life; format: ADME, Microsome
D(2) dopamine receptor [14] = molecular target: T4, D(2) dopamine receptor; assay: Displacement of [3H]-spiperone from recombinant human D2L receptor expressed in CHO cells at 10 uM relative to control; format: cell-based
Rattus norvegicus = assay: Antipsychotic activity in orally dosed Sprague-Dawley rat assessed as inhibition of PCP-induced hyperactivity administered 20 mins before PCP stimulation and measured after 1 hr; format: functional, organism-based; conditions: dose 1-10 mg/kg, time 80.0 min
Procedure, shortened: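 Male Sprague-Dawley rats dosed orally 20 min before PCP (5 mg/kg) injection. Locomotor activity recorded for 1 h after PCP, read as total travel distance. Mean ± standard error of the mean, n = 8-10 per group.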

Histamine H1 receptor (Homo sapiens), sequence (P35367 whole entry): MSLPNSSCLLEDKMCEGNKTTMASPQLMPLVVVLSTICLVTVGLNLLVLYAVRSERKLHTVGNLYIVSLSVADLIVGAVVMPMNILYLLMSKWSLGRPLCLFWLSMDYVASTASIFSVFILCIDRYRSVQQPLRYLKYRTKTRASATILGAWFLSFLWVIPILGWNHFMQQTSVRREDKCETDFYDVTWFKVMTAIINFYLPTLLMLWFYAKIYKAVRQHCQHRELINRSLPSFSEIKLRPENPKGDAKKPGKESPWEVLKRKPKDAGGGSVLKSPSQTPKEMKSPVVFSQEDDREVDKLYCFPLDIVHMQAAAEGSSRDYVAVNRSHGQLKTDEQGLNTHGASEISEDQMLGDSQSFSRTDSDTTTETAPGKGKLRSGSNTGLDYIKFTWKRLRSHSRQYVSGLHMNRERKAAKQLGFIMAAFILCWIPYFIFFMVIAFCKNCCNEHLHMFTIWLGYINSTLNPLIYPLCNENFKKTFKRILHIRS
T4 sequence (P14416 whole entry): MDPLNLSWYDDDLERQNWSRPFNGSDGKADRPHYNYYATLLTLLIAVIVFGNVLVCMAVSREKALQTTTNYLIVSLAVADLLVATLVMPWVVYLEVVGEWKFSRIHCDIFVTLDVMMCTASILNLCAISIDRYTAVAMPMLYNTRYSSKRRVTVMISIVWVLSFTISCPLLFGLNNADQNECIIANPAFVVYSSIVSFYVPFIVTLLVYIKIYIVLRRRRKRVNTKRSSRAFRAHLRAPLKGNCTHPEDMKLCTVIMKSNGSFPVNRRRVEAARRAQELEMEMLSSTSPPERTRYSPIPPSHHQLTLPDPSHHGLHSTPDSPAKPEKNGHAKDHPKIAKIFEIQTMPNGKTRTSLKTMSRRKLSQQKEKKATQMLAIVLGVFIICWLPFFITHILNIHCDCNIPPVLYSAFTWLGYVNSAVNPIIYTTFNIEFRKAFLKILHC
T2 sequence (P28223 whole entry): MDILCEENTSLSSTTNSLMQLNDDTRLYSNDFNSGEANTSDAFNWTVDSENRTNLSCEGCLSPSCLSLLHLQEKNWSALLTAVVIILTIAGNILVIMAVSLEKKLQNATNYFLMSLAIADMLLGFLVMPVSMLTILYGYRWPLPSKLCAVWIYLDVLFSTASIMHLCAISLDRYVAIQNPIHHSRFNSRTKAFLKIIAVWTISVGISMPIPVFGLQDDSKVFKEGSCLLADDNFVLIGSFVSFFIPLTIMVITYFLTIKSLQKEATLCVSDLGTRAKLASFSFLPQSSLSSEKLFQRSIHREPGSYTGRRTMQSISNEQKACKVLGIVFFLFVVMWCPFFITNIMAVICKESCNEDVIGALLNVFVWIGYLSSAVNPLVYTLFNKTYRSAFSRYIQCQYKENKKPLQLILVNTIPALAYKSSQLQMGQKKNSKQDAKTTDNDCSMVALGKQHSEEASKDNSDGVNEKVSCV
T3 sequence (P35462 whole entry): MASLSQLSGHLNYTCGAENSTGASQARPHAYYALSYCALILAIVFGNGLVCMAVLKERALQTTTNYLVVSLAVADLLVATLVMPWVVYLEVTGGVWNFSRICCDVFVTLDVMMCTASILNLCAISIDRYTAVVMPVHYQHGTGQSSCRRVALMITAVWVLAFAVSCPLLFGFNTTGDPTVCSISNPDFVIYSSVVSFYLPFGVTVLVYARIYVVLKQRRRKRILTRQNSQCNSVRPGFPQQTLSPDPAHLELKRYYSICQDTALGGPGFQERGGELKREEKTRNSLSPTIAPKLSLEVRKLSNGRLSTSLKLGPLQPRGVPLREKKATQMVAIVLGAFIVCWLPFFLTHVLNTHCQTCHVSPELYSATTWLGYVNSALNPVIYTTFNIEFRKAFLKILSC

Compound	Ki [1] [nM]	inhibition [2] [%]	inhibition [3] [%]	inhibition [4] [%]	Ki (D(3) dopamine receptor [5]) [nM]	Ki (D(2) dopamine receptor [6]) [nM]	further results
C[C@H]1CN(CC[C@H]2CC[C@H](NC(=O)[C@@H]3CCCN3)CC2)CCc2ccc(Cl)cc21	74.7	89	75.8	60.1	9.5	25.3	–
C[C@H]1CN(CC[C@H]2CC[C@H](NC(=O)c3ccco3)CC2)CCc2ccc(Cl)cc21	10.6	–	–	–	1.8	19.3	–
C[C@H]1CN(CC[C@H]2CC[C@H](NC(=O)N(C)c3ccccc3)CC2)CCc2ccc(Cl)cc21	–	58.8	38.6	75	17.2	189	inhibition ([7]; filed as antagonist): 82.3%
CCN(CC)C(=O)N[C@H]1CC[C@H](CCN2CCc3ccc(Cl)cc3[C@@H](C)C2)CC1	–	73.6	29.1	69.2	15	91.1	inhibition [7]: 75.2%
C[C@H]1CN(CC[C@H]2CC[C@H](NC(=O)C3CC3)CC2)CCc2ccc(Cl)cc21	191	56.6	57.6	33.2	8.2	9.8	–
C[C@H]1CN(CC[C@H]2CC[C@H](N3C(=O)CC4(CCCC4)CC3=O)CC2)CCc2ccc(Cl)cc21	4.3	–	60.9	–	1.2	12.1	Ki [8]: 16.2 nM
CCN(C)C(=O)N[C@H]1CC[C@H](CCN2CCc3ccc(Cl)cc3[C@@H](C)C2)CC1	36	85.9	43.5	49.7	7.2	23.9	–
C[C@H]1CN(CC[C@H]2CC[C@H](NC(=O)N3CCCC3)CC2)CCc2ccc(Cl)cc21	5.3	87.4	60.3	56.8	1.1	6.3	–
C[C@H]1CN(CC[C@H]2CC[C@H](N3C(=O)[C@@H]4[C@@H]5CC[C@@H](C5)[C@@H]4C3=O)CC2)CCc2ccc(Cl)cc21	24.9	80.8	79.2	–	3.3	31.6	–
C[C@H]1CN(CC[C@H]2CC[C@H](NC(=O)Nc3ccccc3)CC2)CCc2ccc(Cl)cc21	–	67	53.8	–	1.5	2.8	inhibition ([4]; filed as antagonist): 88.2%
COc1ccc2[nH]c([S+]([O-])Cc3ncc(C)c(OC)c3C)nc2c1 (centres undefined) [OMEPRAZOLE]	–	–	–	–	–	–	half-life [9]: 38.5 min; microsomal CLint [10]: 193 µL/min/mg
C[C@H]1CN(CC[C@H]2CC[C@H](N3C(=O)c4ccccc4C3=O)CC2)CCc2ccc(Cl)cc21	–	36.3	37.2	40.8	–	5.8	inhibition [7]: 82.6%; inhibition (D(3) dopamine receptor [11]): 82%
COc1ccc2c(c1)[C@]13CCCC[C@@H]1[C@H](C2)N(C)CC3 [DEXTROMETHORPHAN]	–	–	–	–	–	–	microsomal CLint [12]: 59.7 µL/min/mg; half-life [13]: 23.2 min
C[C@H]1CN(CC[C@H]2CC[C@H](NC(=O)N3CCOCC3)CC2)CCc2ccc(Cl)cc21	–	50.6	48	33.3	1.8	2.9	inhibition [7]: 86.1%
C[C@@H]1CN(CC[C@H]2CC[C@H](NC(=O)N(C)C)CC2)CCc2ccc(Cl)cc21	–	72	48.3	46.5	195	290	inhibition [7]: 83.9%
C[C@H]1CN(CC[C@H]2CC[C@H](N3C(=O)CCC3=O)CC2)CCc2ccc(Cl)cc21	93.4	47.4	62.1	62.4	191	–	inhibition (D(2) dopamine receptor [14]): 79.8%
C[C@H]1CN(CC[C@H]2CC[C@H](NC(=O)[C@@H]3CCCO3)CC2)CCc2ccc(Cl)cc21	98.3	69.6	36.4	32.2	19.1	20.6	–
CN1CCN(C2=Nc3cc(Cl)ccc3Nc3ccccc32)CC1	–	–	–	–	–	–	Activity (Rattus norvegicus): Dose-dependent effect
C[C@H]1CN(CC[C@H]2CC[C@H](NC(=O)N(C)C)CC2)CCc2ccc(Cl)cc21	14.5	–	44.1	59.6	0.5	5.9	microsomal CLint [12]: 42.4 µL/min/mg; Ki [8]: 25.6 nM; Activity (Rattus norvegicus): Dose-dependent effect; half-life [9]: 23.2 min; microsomal CLint [10]: 59.7 µL/min/mg; half-life [13]: 32.7 min
C[C@H]1CN(CC[C@H]2CC[C@H](N3C(=O)[C@@H]4[C@H](C3=O)[C@@H]3C=C[C@H]4C3)CC2)CCc2ccc(Cl)cc21	22.8	82.8	74.4	–	6.9	43.7	–
CCCC(=O)N[C@H]1CC[C@H](CCN2CCc3ccc(Cl)cc3[C@@H](C)C2)CC1	–	52.7	18.7	27	8.1	84	inhibition [7]: 81.3%
C[C@H]1CN(CC[C@H]2CC[C@H](N3C(=O)[C@H]4CCCC[C@H]4C3=O)CC2)CCc2ccc(Cl)cc21	6.6	76.9	63.2	86.1	9.3	14.1	–
C[C@H]1CN(CC[C@H]2CC[C@H](NC(=O)C3CCCCC3)CC2)CCc2ccc(Cl)cc21	–	38.2	35.3	36.8	17.5	99.3	inhibition [7]: 69.9%
CC1CN(CC[C@H]2CC[C@H](NC(=O)N(C)C)CC2)CCc2ccc(Cl)cc21 (mixture of isomers)	–	19.6	38	25.8	–	–	inhibition [7]: 26.9%; inhibition (D(3) dopamine receptor [11]): 68%; inhibition (D(2) dopamine receptor [14]): 54.5%
